From ChEMBL document CHEMBL1155236, “Identification of biphenyl-based hybrid molecules able to decrease the intracellular level of Bcl-2 protein in Bcl-2 overexpressing leukemia cells” (J Med Chem, 2009)
Values belong to the compound of their own block, whether it stands above or below them. Active and inactive are the calls of the source. The calls are words filed in the database; no cut-off is given here.

Key:
K562 [1] = test: Antiproliferative activity against human K562 cells after 48 hrs by trypan blue method; assay type: functional, cell-based; conditions: K562, 48 h
Method in brief: (§1)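 Growth inhibition read by counting cells with an automatic cell counter after 48 h of compound exposure. IC50 is the concentration inhibiting 50% of cell growth.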

HL-60 [2] = test: Antiproliferative activity against human HL60 cells after 48 hrs by trypan blue method; assay type: functional, cell-based; conditions: HL-60, 48 h; method in brief: as §1
K562 [3] = test: Induction of apoptosis in human K562 cells assessed as morphological changes after 48 hrs by annexin V assay; assay type: functional, cell-based; conditions: K562, 48 h
Method in brief: (§2)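 HL60 or K562 cells treated for 48 h. Apoptosis scored by morphological assay and annexin V test. AC50 is the concentration inducing apoptosis in 50% of cells.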

K562 [4] = test: Cell cycle arrest in human K562 cells by accumulation at G2/M phase at 30 uM after 24 hrs using propidium iodide staining by FACS; assay type: functional
Method in brief: (§3)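 K562 cells treated for 24, 48 or 72 h. Cells stained with propidium iodide and cell-cycle phase distribution analysed by flow cytometry against untreated cells. The sub-G0–G1 peak was taken as apoptotic.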

[5] = Cytotoxicity against human lymphocytes after 48 hrs by trypan blue method; assay type: cell-based; conditions: Lymphocyte; method in brief: as §1
K562 [6] = test: Cell cycle arrest in human K562 cells by accumulation at G1 phase at 30 uM after 24 hrs using propidium iodide staining by FACS; assay type: functional; method in brief: as §3
K562 [7] = test: Cell cycle arrest in human K562 cells by accumulation at S phase at 30 uM after 48 hrs using propidium iodide staining by FACS; assay type: functional; method in brief: as §3
K562 [8] = test: Cell cycle arrest in human K562 cells by accumulation at sub-G1 (apoptotic) phase at 30 uM after 72 hrs using propidium iodide staining by FACS; assay type: functional; method in brief: as §3
K562 [9] = test: Cell cycle arrest in human K562 cells by accumulation at G2/M phase at 30 uM after 48 hrs using propidium iodide staining by FACS; assay type: functional; method in brief: as §3
K562 [10] = test: Induction of apoptosis in human K562 cells assessed as decrease in Bcl-2 expression at 30 uM after 24 hrs by flow cytometry; assay type: functional; parameters: scale not given: the % may be the effect or the level left
Method in brief: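 K562 cells cultured 24 h with compound at 30 μM or without (control). Intracellular Bcl-2 read by flow cytometry after staining with FITC-conjugated anti-Bcl-2 monoclonal antibody. Treated histograms compared with control histograms.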

K562 [11] = test: Cell cycle arrest in human K562 cells by accumulation at S phase at 30 uM after 72 hrs using propidium iodide staining by FACS; assay type: functional; method in brief: as §3
K562 [12] = test: Cell cycle arrest in human K562 cells by accumulation at G2/M phase at 30 uM after 72 hrs using propidium iodide staining by FACS; assay type: functional; method in brief: as §3
HL-60 [13] = test: Induction of apoptosis in human HL60 cells assessed as morphological changes after 48 hrs by annexin V assay; assay type: functional, cell-based; conditions: HL-60, 48 h; method in brief: as §2
K562 [14] = test: Cell cycle arrest in human K562 cells by accumulation at sub-G1 (apoptotic) phase at 30 uM after 24 hrs using propidium iodide staining by FACS; assay type: functional; method in brief: as §3
K562 [15] = test: Cell cycle arrest in human K562 cells by accumulation at S phase at 30 uM after 24 hrs using propidium iodide staining by FACS; assay type: functional; method in brief: as §3
K562 [16] = test: Cell cycle arrest in human K562 cells by accumulation at sub-G1 (apoptotic) phase at 30 uM after 48 hrs using propidium iodide staining by FACS; assay type: functional; method in brief: as §3
K562 [17] = test: Cell cycle arrest in human K562 cells by accumulation at G1 phase at 30 uM after 72 hrs using propidium iodide staining by FACS; assay type: functional; method in brief: as §3
K562 [18] = test: Cell cycle arrest in human K562 cells by accumulation at G1 phase at 30 uM after 48 hrs using propidium iodide staining by FACS; assay type: functional; method in brief: as §3
K562 [19] = test: Induction of apoptosis in human K562 cells assessed as induction of cell differentiation marker CD11c expression at 10 uM after 120 hrs by flow cytometry; assay type: functional, cell-based
Method in brief: (§4)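 HL60 or K562 cells exposed to 10 μM compound or no compound (control) for 120 h (5 days). Surface CD11c and CD61 read by flow cytometry with PE- or FITC-conjugated monoclonal antibodies. Treated cells compared with untreated cells.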

HL-60 [20] = test: Induction of apoptosis in human HL60 cells assessed as induction of cell differentiation marker CD11c expression at 10 uM after 120 hrs by flow cytometry; assay type: functional, cell-based; method in brief: as §4
K562 [21] = test: Induction of apoptosis in human K562 cells assessed as induction of cell differentiation marker CD61 expression at 10 uM after 120 hrs by flow cytometry; assay type: functional, cell-based; method in brief: as §4
HL-60 [22] = test: Induction of apoptosis in human HL60 cells assessed as induction of cell differentiation marker CD61 expression at 10 uM after 120 hrs by flow cytometry; assay type: functional, cell-based; method in brief: as §4
K562 [23] = test: Cell cycle arrest in human K562 cells by accumulation at A phase at 130 uM after 72 hrs using propidium iodide staining by FACS; assay type: functional; method in brief: as §3
K562 [24] = test: Cell cycle arrest in human K562 cells by accumulation at G1 phase at 130 uM after 48 hrs using propidium iodide staining by FACS; assay type: functional; method in brief: as §3
K562 [25] = test: Cell cycle arrest in human K562 cells by accumulation at G2/M phase at 130 uM after 48 hrs using propidium iodide staining by FACS; assay type: functional; method in brief: as §3
K562 [26] = test: Cell cycle arrest in human K562 cells by accumulation at G1 phase at 130 uM after 24 hrs using propidium iodide staining by FACS; assay type: functional; method in brief: as §3
K562 [27] = test: Cell cycle arrest in human K562 cells by accumulation at S phase at 130 uM after 48 hrs using propidium iodide staining by FACS; assay type: functional; method in brief: as §3
K562 [28] = test: Cell cycle arrest in human K562 cells by accumulation at S phase at 130 uM after 72 hrs using propidium iodide staining by FACS; assay type: functional; method in brief: as §3
K562 [29] = test: Cell cycle arrest in human K562 cells by accumulation at G2/M phase at 130 uM after 72 hrs using propidium iodide staining by FACS; assay type: functional; method in brief: as §3
K562 [30] = test: Cell cycle arrest in human K562 cells by accumulation at G1 phase at 130 uM after 72 hrs using propidium iodide staining by FACS; assay type: functional; method in brief: as §3
K562 [31] = test: Cell cycle arrest in human K562 cells by accumulation at A phase at 130 uM after 48 hrs using propidium iodide staining by FACS; assay type: functional; method in brief: as §3
K562 [32] = test: Cell cycle arrest in human K562 cells by accumulation at A phase at 130 uM after 24 hrs using propidium iodide staining by FACS; assay type: functional; method in brief: as §3
K562 [33] = test: Cell cycle arrest in human K562 cells by accumulation at G2/M phase at 130 uM after 24 hrs using propidium iodide staining by FACS; assay type: functional; method in brief: as §3
K562 [34] = test: Cell cycle arrest in human K562 cells by accumulation at S phase at 130 uM after 24 hrs using propidium iodide staining by FACS; assay type: functional; method in brief: as §3

Compound: CC1(C)OC(=O)C2(C(=O)O1)[C@@H](c1ccc(O)cc1)CC(=O)C[C@H]2c1ccc(O)cc1
IC50 (K562 [1]): > 100 µM
IC50 (HL-60 [2]): 87 µM

Compound: CC1(C)OC(=O)C2(C(=O)O1)[C@@H](c1ccc(-c3ccc(O)cc3)cc1)CC(=O)C[C@H]2c1ccccc1
AC50 (K562 [3]): 33 µM
Activity (K562 [4]): 11%
IC50 [5]: 172 µM
Activity (K562 [6]): 46%
Activity (K562 [7]): 52%
IC50 (K562 [1]): 9 µM
IC50 (HL-60 [2]): 8 µM
Activity (K562 [8]): 47%
Activity (K562 [9]): 9%
Activity (K562 [10]): 31.2%
Activity (K562 [11]): 54%
Activity (K562 [12]): 9%
AC50 (HL-60 [13]): 16 µM
Activity (K562 [14]): 7%
Activity (K562 [15]): 43%
Activity (K562 [16]): 46%
Activity (K562 [17]): 37%
Activity (K562 [18]): 39%

Compound: Oc1ccc(-c2ccc(-c3cc(O)cc(O)c3)cc2)cc1
AC50 (K562 [3]): 75 µM
IC50 (K562 [1]): 20 µM

Compound: COc1ccc(-c2ccc([C@H]3CC(=O)C[C@@H](c4ccccc4)C34C(=O)c3ccccc3C4=O)cc2)cc1
IC50 (K562 [1]): > 100 µM
IC50 (HL-60 [2]): > 100 µM

Compound: O=C1C[C@H](c2ccccc2)C2(C(=O)c3ccccc3C2=O)[C@H](c2ccccc2)C1
Activity (K562 [23]): 20%
Activity (K562 [24]): 26%
Activity (K562 [25]): 34%
Activity (K562 [26]): 27%
IC50 (K562 [1]): 98 µM
Activity (K562 [27]): 40%
IC50 (HL-60 [2]): 20 µM
Activity (K562 [28]): 21%
Activity (K562 [29]): 72%
Activity (K562 [30]): 7%
Activity (K562 [31]): 18%
Activity (K562 [32]): 13%
Activity (K562 [33]): 12%
Activity (K562 [34]): 61%

Continued, in another order:

IC50 (K562 [1]): 95 µM
IC50 (HL-60 [2]): 86 µM
Compound: O=C1C[C@H](c2cnc[nH]2)C2(C(=O)c3ccccc3C2=O)[C@H](c2ccc(O)cc2)C1

IC50 (K562 [1]): > 100 µM
IC50 (HL-60 [2]): 62 µM
Compound: CC1(C)OC(=O)C2(C(=O)O1)[C@@H](c1c[nH]c3ccccc13)CC(=O)C[C@H]2c1ccccc1

IC50 (K562 [1]): 14 µM
IC50 (HL-60 [2]): 6 µM
Compound: O=C1C[C@H](c2ccc(-c3ccc(CO)cc3)cc2)C2(C(=O)c3ccccc3C2=O)[C@H](c2ccccc2)C1
AC50 (K562 [3]): 80 µM
Activity (K562 [4]): 19%
IC50 ([5]; read-out: IC50): 286 µM
Activity (K562 [19]): inactive
Activity (K562 [6]): 47%
Activity (HL-60 [20]): Active
Activity (K562 [7]): 30%
Activity (K562 [8]): 11%
Activity (K562 [9]): 22%
Activity (K562 [21]): inactive
Activity (K562 [10]): 4.3%
Activity (HL-60 [22]): Active
Activity (K562 [11]): 32%
Activity (K562 [12]): 20%
AC50 (HL-60 [13]; read-out: AC50): 12 µM
Activity (K562 [14]): 4%
Activity (K562 [15]): 34%
Activity (K562 [16]): 6%
Activity (K562 [17]): 48%
Activity (K562 [18]): 48%
